Assay outcomes from PubChem BioAssay.
Insulin prom up: MIN6 insulin promoter up-regulation; MIN6 insulin promoter-GFP reporter, high-content imaging; stronger effect = higher value; z-score at 5 µM; 190,000 compounds, 0.3% hits;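 active means z-score above 3 at 5 µM with at least 500 cells counted in the well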
ABCB1 block: human ABCB1 inhibition, ABCG2 as counter-screen; P08183; CCRF-Adr cells, JC-1 efflux, flow cytometry; 190,000 compounds, 0.067% hits; inhibition, % at 6.6 µM; in the data active means inhibition above about 40%;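 further: 0% = vehicle and 100% = reference inhibitor; higher value means more JC-1 retained so stronger ABCB1 efflux block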
DDE Tn6 FP inh: inhibitors of Tn6 peptide binding to human fibrin DD(E). P02675. Fibrin DD(E) TRITC-Tn6 fluorescence polarization displacement. inhibition, % at 8.3 µM. 370,000 compounds, 0.21% hits. AID 720509;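 active means inhibition above a per-campaign cutoff: mean of compounds within control limits plus 3 SD, cut at about 15% in these data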;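 further: 0% = median of all compound wells on the plate and 100% = blocking peptide control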
ABCG2 block: human ABCG2 inhibition, ABCB1 as counter-screen. Q9UNQ0. inhibition, % at 6.6 µM. 190,000 compounds, 0.1% hits. IgMXP3 cells, JC-1 efflux, flow cytometry;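 active means inhibition above 80%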;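 further: 0% = DMSO and 100% = nicardipine control wells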
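System: two drug-resistant human cell lines, ABCG2 and ABCB1; controls: nicardipine high and DMSO low controls; times: 10 min exposure at 25 °C with rotation, no wash; detection: flow cytometry of retained JC-1 fluorescence; read-out basis: percent efflux inhibition, scaled nicardipine 100% to DMSO 0%; doses: one concentration, 6.6 µM final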
Tn7 DDE FP: disrupts Tn7 cyclic peptide binding to fibrin D-Dimer-E complex | inhibition, % at 8.3 µM | P02675 | FP displacement of FITC-Tn7 peptide from fibrin DD(E); 0% = median of compound wells per plate | 370,000 compounds, 0.13% hits;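 active means inhibition above the mean of compounds falling within the control limits plus 3 SD of them, cut at about 14% in these data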;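 further: 0% = plate median of compound wells and 100% = 10 µM Aha-Tn7 peptide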
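Assay system: human fibrin DD(E) protein / Input: 2 µM fibrin DD(E) / Benchmarks: high control of 10 µM Aha-Tn7 peptide / Measured by: fluorescence polarization of the labelled Tn7 tracer / Medium: Tris buffer with calcium and detergent, pH 7.8 / Timing: 10 min compound pre-incubation, 3 h probe incubation at room temperature / Repeats: one replicate per compound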
GRK2 aptamer HTS: blocks RNA aptamer binding to human GRK2. inhibition of aptamer binding, % at 10 µM. P25098. AID 488847. 330,000 compounds, 0.59% hits. bead flow cytometry, FAM-aptamer displacement from GRK2;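 active means inhibition of aptamer binding above 40%, roughly 3 SD of noise, on plates passing a quality check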;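 further: median bead fluorescence of bound FAM aptamer so fluorescent compounds give negative values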
DDE Tn7 confirm: DD(E)-Tn7 binding inhibition, FP confirmation | inhibition, % at 8.3 µM | shares compounds with Tn7 DDE FP | 460 compounds, 5% hits | AID 720628 | FP displacement of TRITC-Tn7 peptide from DD(E); 0% set at plate's compound-well median;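 active means inhibition above the campaign cutoff, the mean of compounds within control limits plus 3 SD, cut at about 14% in these data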;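 further: 100% = median FP of high control wells holding Aha-Tn7 inhibitor peptide; displacers lower polarization since freed probe rises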
DDE Tn7 FP ctr: counter-screen for inhibitors of Tn7 peptide binding to fibrin DD(E); shares compounds with Tn7 DDE FP; TRITC-Tn7 probe displacement, fluorescence polarization; inhibition, % at 8.3 µM; 460 compounds, 3% hits; AID 720633;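 active means inhibition above the cutoff, the mean of compounds lying between the control bounds plus 3 SD of those compounds, cut at about 17% in these data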;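 further: 0% = median of compound sample wells and 100% = excess unlabeled Aha-Tn7 peptide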
Starred values were filed as active, the others as inactive; . = not tested or not shown. Compounds with a hit are over-represented: about 0.99% of the library has one in this group of screens.

SMILES	Insulin prom up	ABCB1 block	DDE Tn6 FP inh	ABCG2 block	Tn7 DDE FP	GRK2 aptamer HTS	DDE Tn7 confirm	DDE Tn7 FP ctr
O=C(c1ccccc1)N1CCSc2sccc2C1=O	0.76	1	9	3	15*	.	5	-5
N#CC1=C(N)Oc2n[nH]c(-c3ccc(F)cc3)c2C1c1cccc(OC(=O)N2CCOCC2)c1 (centres undefined)	-0.53	-2	7	-3	15*	3	5	-3
Cc1cc(NS(=O)(=O)c2ccc(NC(=O)Cc3ccc([N+](=O)[O-])cc3)cc2)no1	.	.	4	.	14*	1	0	-2
CC(C)(C)OC(=O)C(Oc1ccccc1[N+](=O)[O-])C(=O)OC(C)(C)C	.	.	11	.	19*	.	1	11
Cc1ccn2c(NC3CCCCC3)c(C(C)C)nc2c1	-0.69	0	-1	6	-10	1	.	.
CCC(C)NC(=O)COC(=O)c1ccccc1OCC(=O)Nc1ccc(Br)cc1 (centres undefined)	-0.58	1	7	21	-1	1	.	.
NC(=O)C1CCN(C(=S)NCc2ccc3c(c2)OCO3)CC1	-0.26	1	8	1	15*	0	0	-4
CCN(CC)CCCNC(=O)CNC(=O)c1nn(-c2ccc(OC)c(OC)c2)c(=O)c2ccccc12	.	.	-7	.	3	2	.	.
Cc1ccc(NC(=O)C(OC(=O)c2ccccc2Cl)c2ccccc2)cc1Cl (centres undefined)	.	0	-1	-1	-8	0	.	.
CCn1cnc2cc(NCc3ccc(C)cc3)ccc21	-0.42	0	2	4	7	2	.	.
Nc1nc(N2C(=O)C3CC=CCC3C2=O)nn1-c1ccccc1 (centres undefined)	0.75	0	-5	1	16*	0	-2	-3
COC(=O)c1sc(S(=O)(=O)N2CCN(c3ccccc3)CC2)c(C(=O)OC)c1C	-0.61	2	1	14	14*	0	-2	-6
Cc1[nH]c2ccccc2c1CC(=O)Nc1ccc(Nc2cccnc2)c(-c2cc(C(F)(F)F)cc(C(F)(F)F)c2)c1	.	.	4	.	-2	.	.	.
COc1ccc(NC(=O)c2cccnc2)cc1	.	.	0	.	-3	0	.	.
c1ccc(-c2ccc(CNC3CC3)cc2)cc1	.	.	10	.	14*	0	6	-1
CCN(C(=O)COC(=O)c1cc(Cl)ccc1OC)c1c(N)n(Cc2ccccc2)c(=O)[nH]c1=O	.	.	11	.	14*	0	-1	-4
Cc1cc(-c2ccc(C(C)C)c(S(=O)(=O)Nc3ccccn3)c2)on1	.	.	10	.	18*	1	-2	-7
CC1CCCCN1C(=O)COC(=O)Cc1c[nH]c2ccccc12 (centres undefined)	.	.	4	.	15*	5	2	0
O=C(CCCOc1ccc(Cl)cc1)N1CCCCCC1	0.7	1	3	3	14*	0	8	4
CC(C)CNC(=O)CC1Oc2ccccc2NC1=O (centres undefined)	.	.	9	.	-2	.	.	.
COC(=O)C(C(C)C)N(Cc1cc(OC)cc(OC)c1)S(=O)(=O)CCl (centres undefined)	.	.	1	.	15*	3	0	-4
Cc1ccc(CN2CCCCC(NC(=O)c3ccccc3)C2=O)cc1 (centres undefined)	.	.	6	.	-1	.	.	.
O=C1[C@@H]2CSCCS(=O)(=O)N2C(=O)N1C1CCCCC1	.	.	6	.	1	.	.	.
Nc1nc(-n2cnnc2)nn1-c1ccccc1	0.76	0	2	0	5	1	.	.
COC(=O)[C@]12C[C@H](CC(=O)NCc3ccc(OC)c(OC)c3)C(=O)N(Cc3ccc(Cl)cc3Cl)C1=C[C@H](C(C)(C)C)O[C@@H]2C	.	.	3	.	-2	.	.	.
SMILES	Insulin prom up	ABCB1 block	DDE Tn6 FP inh	ABCG2 block	Tn7 DDE FP	GRK2 aptamer HTS	DDE Tn7 confirm	DDE Tn7 FP ctr
Oc1ccc2ccccc2c1C=Nn1c(-c2n[nH]c3c2CCC3)n[nH]c1=S	.	.	4	.	-2	.	.	.
Cc1[nH]c2c(C)cccc2c(=O)c1CN1CCCCCC1	.	.	4	.	16*	0	5	4
CC1(C)CC(=O)C2=C(C1)N(Cc1ccco1)C(=O)C2(NC(=O)C1CCCCC1)C(F)(F)F (centres undefined)	1.2	0	-2	0	14*	17	2	5
O=C(Nc1ccccc1N1CCCCC1)c1cccc(Cl)c1	.	.	0	.	14*	0	-2	-8
CN(CC#CC1=CCCCC1)/C(N)=N/C(=O)OCc1ccccc1	.	.	3	.	5	.	.	.
N/C(=N\OC(=O)Cc1ccc(-c2ccccc2)cc1)c1cccc([N+](=O)[O-])c1	-0.33	1	5	4	14*	0	8	5
CCc1ccccc1-c1cc(C(C)=O)c2n(c1=O)CCC2	.	.	-1	.	8	.	.	.
O=C(O)c1c2c(nc3ccccc13)CCCCC2	-0.3	0	-5	-1	-1	3	.	.
CCCC1CCC2(CCCN2CCOC(=S)Nc2ccccc2)CC1 (centres undefined)	.	.	-3	.	-2	.	.	.
NS(=O)(=O)c1ccc(CCNc2nn3c(-c4ccc(F)c(Cl)c4)cnc3s2)cc1	.	.	7	.	14*	.	9	0
NS(=O)(=O)c1ccc(CCNC(=O)Cc2ccccc2[N+](=O)[O-])cc1	0.07	0	-1	1	-4	.	.	.
O=C(CNc1n[nH]c(=O)[nH]c1=O)N/N=C/c1ccccc1	-1.1	.	3	.	15*	6	5	4
O=C(c1ccoc1)N1CCN(c2cc(-c3ccco3)nc3cc(-c4ccco4)nn23)CC1	.	.	1	.	5	.	.	.
COc1ccccc1CN1C[C@@H]2C[C@@H](c3ccccc3C)N3CCC[C@@]23C1=O	-0.21	2	4	2	16*	0	-2	-4
CCOC(=O)N1CCN(Cc2nc(-c3ccc(Cl)cc3)no2)CC1	-0.45	1	-1	10	15*	1	6	-10
Cc1nc(N2CCN(C(=O)C3CCCCC3)CC2)c2c3c(sc2n1)CCCC3	.	.	-7	.	4	.	.	.
NC(=O)CC(NC(=O)Cc1ccc(Cl)cc1)c1ccc(NC2CCCC2)c([N+](=O)[O-])c1 (centres undefined)	-0.54	.	-4	.	14*	0	7	5
O=C(OCC#CCSc1nnc(-c2cccc3ccccc23)o1)c1ccc(Cl)c(C(F)(F)F)c1	.	.	-6	.	9	.	.	.
CC(C)(C)c1cc(C(=O)N/N=C/c2ccc(F)cc2)n(-c2ccccc2)n1	-0.53	1	3	46	14*	0	3	-1
